Several values for one entry are separate records, joined by “and”; a condition that tells them apart may be missing. Equal entries are not always repeated.
Key:
Assay type in all cases: functional, Urine
[1] = test system: Rattus norvegicus; assay: Diuretic activity by measuring the urinary output at the dose of 75 mg/kg
Method in brief: (§1)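 Groups of eight male Sprague–Dawley-derived rats, fasted 18 h with water ad libitum, received oral doses by dosing needle in 5% acacia–isotonic saline; the vehicle served as control. Rats were placed in metabolism cages with no food or water, and urine was collected for 5 h. Bladders were then emptied by pulling at the tail base (modified Lipschitz method).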

[2] = test system: Rattus norvegicus; assay: Total Cl- milliequivalents excretion in diuretic test at the dose of 75 mg/kg
[3] = test system: Rattus norvegicus; assay: Total K+ milliequivalents excretion in diuretic test at the dose of 75 mg/kg
[4] = test system: Rattus norvegicus; assay: Total Na+ milliequivalents excretion in diuretic test at the dose of 75 mg/kg
[5] = test system: Rattus norvegicus; assay: Diuretic activity by measuring the urinary output at the dose of 25 mg/kg
Method in brief: (§2)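 Male Sprague–Dawley rats (195–225 g) were fasted and deprived of water for 18 h. The compound was given orally, dissolved in 25 mL/kg saline; controls got saline alone. Groups of eight were housed as pairs in metabolism cages. Urine volume was read at 2 and 5 h, with total Na+, Cl− and K+ mequiv excreted. Values are mean ± SEM, N = 8.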

[6] = test system: Rattus norvegicus; assay: Total Cl- milliequivalents excretion in diuretic test at the dose of 25 mg/kg; method in brief: as §2
[7] = test system: Rattus norvegicus; assay: Total K+ milliequivalents excretion in diuretic test at the dose of 25 mg/kg; method in brief: as §2
[8] = test system: Rattus norvegicus; assay: Total Na+ milliequivalents excretion in diuretic test at the dose of 25 mg/kg; method in brief: as §2
[9] = test system: Rattus norvegicus; assay: Diuretic activity by measuring the urinary output at the dose of 150 mg/kg; method in brief: as §1
[10] = test system: Rattus norvegicus; assay: Total Cl- milliequivalents excretion in diuretic test at the dose of 150 mg/kg
[11] = test system: Rattus norvegicus; assay: Total K+ milliequivalents excretion in diuretic test at the dose of 150 mg/kg
[12] = test system: Rattus norvegicus; assay: Total Na+ milliequivalents excretion in diuretic test at the dose of 150 mg/kg
[13] = test system: Rattus norvegicus; assay: Diuretic activity by measuring the urinary output at the dose of 20 mg/kg; method in brief: as §1
[14] = test system: Rattus norvegicus; assay: Diuretic activity by measuring the urinary output at the dose of 40 mg/kg; method in brief: as §1
[15] = test system: Rattus norvegicus; assay: Total Cl- milliequivalents excretion in diuretic test at the dose of 12 mg/kg; method in brief: as §2
[16] = test system: Rattus norvegicus; assay: Total Cl- milliequivalents excretion in diuretic test at the dose of 1 mg/kg; method in brief: as §2
[17] = test system: Rattus norvegicus; assay: Total Cl- milliequivalents excretion in diuretic test at the dose of 27 mg/kg
Method in brief: (§3)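 Oral dosing was in 25 mL/kg saline to male Sprague–Dawley rats (195–225 g) after 18 h without food or water, with saline-only controls. Groups of eight were kept two per metabolism cage. Urinary Na+, Cl− and K+ were reported as total mequiv excreted, with electrolyte analysis done externally. Values are mean ± SEM of two rats per cage, N = 8.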

[18] = test system: Rattus norvegicus; assay: Total Cl- milliequivalents excretion in diuretic test at the dose of 9 mg/kg; method in brief: as §3
[19] = test system: Rattus norvegicus; assay: Total Cl-mequiv excretion in diuretic test at the dose of 3 mg/kg; method in brief: as §2
[20] = test system: Rattus norvegicus; assay: Diuretic activity by measuring the urinary output after 2 hr at the dose of 12 mg/kg; method in brief: as §2
[21] = test system: Rattus norvegicus; assay: Diuretic activity by measuring the urinary output after 2 hr at the dose of 1 mg/kg; method in brief: as §2
[22] = test system: Rattus norvegicus; assay: Total K+ milliequivalents excretion in diuretic test at the dose of 12 mg/kg; method in brief: as §2
[23] = test system: Rattus norvegicus; assay: Total K+ milliequivalents excretion in diuretic test at the dose of 1 mg/kg; method in brief: as §2
[24] = test system: Rattus norvegicus; assay: Total K+ milliequivalents excretion in diuretic test at the dose of 27 mg/kg; method in brief: as §3
[25] = test system: Rattus norvegicus; assay: Total K+ milliequivalents excretion in diuretic test at the dose of 3 mg/kg; method in brief: as §3
[26] = test system: Rattus norvegicus; assay: Total Na+ milliequivalents excretion in diuretic test at the dose of 12 mg/kg; method in brief: as §2
[27] = test system: Rattus norvegicus; assay: Total Na+ milliequivalents excretion in diuretic test at the dose of 1 mg/kg; method in brief: as §2
[28] = test system: Rattus norvegicus; assay: Total Na+ milliequivalents excretion in diuretic test at the dose of 27 mg/kg; method in brief: as §3
[29] = test system: Rattus norvegicus; assay: Total Na+ milliequivalents excretion in diuretic test at the dose of 3 mg/kg; method in brief: as §3
[30] = test system: Rattus norvegicus; assay: Total Na+ milliequivalents excretion in diuretic test at the dose of 9 mg/kg; method in brief: as §3
[31] = test system: Rattus norvegicus; assay: Diuretic activity by measuring the urinary output after 2 hr at the dose of 27 mg/kg
Method in brief: (§4)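 Male Sprague–Dawley rats (195–225 g) were fasted and deprived of water for 18 h, then dosed orally with compound dissolved in 25 mL/kg saline. Controls got 25 mL/kg saline alone. Groups of eight were used, housed two rats per metabolism cage right after dosing. Urine volume was collected at 2 h and 5 h after dosing. Values are mean ± SEM per cage pair, N = 8.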

[32] = test system: Rattus norvegicus; assay: Diuretic activity by measuring the urinary output after 2 hr at the dose of 3 mg/kg; method in brief: as §4
[33] = test system: Rattus norvegicus; assay: Diuretic activity by measuring the urinary output after 2 hr at the dose of 9 mg/kg; method in brief: as §4
[34] = test system: Rattus norvegicus; assay: Diuretic activity by measuring the urinary output after 5 hr at the dose of 12 mg/kg; method in brief: as §2
[35] = test system: Rattus norvegicus; assay: Diuretic activity by measuring the urinary output after 5 hr at the dose of 27 mg/kg; method in brief: as §4
[36] = test system: Rattus norvegicus; assay: Diuretic activity by measuring the urinary output after 5 hr at the dose of 3 mg/kg; method in brief: as §4
[37] = test system: Rattus norvegicus; assay: Diuretic activity by measuring the urinary output after 5 hr at the dose of 9 mg/kg; method in brief: as §4
[38] = test system: Rattus norvegicus; assay: Total K+ milliequivalents excretion in diuretic test at the dose of 9 mg/kg; method in brief: as §3
[39] = test system: Rattus norvegicus; assay: Diuretic activity by measuring the urinary output at the dose of 100 mg/kg; method in brief: as §1
[40] = test system: Rattus norvegicus; assay: Diuretic activity by measuring the urinary output at the dose of 400 mg/kg; method in brief: as §1

`O=C1NC(c2cccnc2)Nc2nccnc21` (centres undefined) gave a Control [1] of 97%, an Excretion [2] of 1.2 m equiv and an Excretion [3] of 0.4 m equiv. For the same molecule, the Excretion [4] was 1.2 m equiv.
`O=C1NC(c2cccnc2)Nc2[nH]cnc21` (centres undefined) was tested, and the Control [5] was 138%, the Excretion [6] was 1.3 m equiv and the Excretion [7] was 0.6 m equiv. The Excretion [8] was 1.4 m equiv.
For `O=C1NC(c2ccc([N+](=O)[O-])cc2)Nc2ncccc21` (centres undefined), the Control [5] was 110%, the Control [1] was 115% and the Excretion [6] was 1.3 m equiv. It also gave an Excretion [2] of 1.7 m equiv, an Excretion [7] of 0.4 m equiv and an Excretion [8] of 1.2 m equiv. The Excretion ([4]; 75 mg/kg) was 1.5 m equiv and 0.6 m equiv.
In the case of `CC1(C(=O)NCc2cccnc2)NC(=O)c2ccccc2N1` (centres undefined), the Control [9] is reported as 120%, the Excretion [10] is reported as 1.5 m equiv and the Excretion [11] is reported as 0.5 m equiv. It also gave an Excretion [12] of 1.4 m equiv.
For `NS(=O)(=O)c1cc(C(=O)O)c(NCc2ccco2)cc1Cl` [FUROSEMIDE], the Control [13] was 444% and the Control [14] was 517%.
In the case of `CN(C)C(=O)C1(C)NC(=O)c2ccccc2N1` (centres undefined), the Control [9] is reported as 100%, the Excretion [10] is reported as 1.4 m equiv and the Excretion [11] is reported as 0.4 m equiv. The Excretion [12] was 1.1 m equiv.
`NS(=O)(=O)c1cc2c(cc1Cl)NCNS2(=O)=O` [HYDROCHLOROTHIAZIDE] was tested, and the Control [5] was 201%, the Excretion [15] was 2.8 m equiv and the Excretion [16] was 2.5 m equiv. The Excretion [17] was 3 m equiv, the Excretion [18] was 2.7 m equiv and the Excretion [19] was 2.7 m equiv. The Excretion [20] was 7.9 mL, the Excretion [21] was 7.8 mL and the Excretion [22] was 0.7 m equiv and 0.6 m equiv. For the same molecule, the Excretion [23] was 0.6 m equiv, the Excretion [24] was 0.8 m equiv and the Excretion [25] was 0.6 m equiv. It also gave an Excretion [26] of 2.5 m equiv, an Excretion [27] of 2 m equiv and an Excretion [28] of 2.5 m equiv. The Excretion [29] was 2.4 m equiv, the Excretion [30] was 2.2 m equiv and the Excretion [31] was 8.4 mL. The Excretion [32] was 8.1 mL, the Excretion [33] was 7.5 mL and the Excretion [34] was 16 mL and 13.9 mL. The Excretion [35] was 15.1 mL, the Excretion [36] was 15.8 mL and the Excretion [37] was 14.6 mL. It also gave an Excretion [38] of 0.6 m equiv.
With `O=C1NC(c2cc(Br)co2)Nc2ncccc21` (centres undefined) the Control [39] was 94%, the Control [5] was 101% and the Control [40] was 110%.
For `O=C1NC(c2ccco2)Nc2ncccc21` (centres undefined), the Control [39] was 194%, the Control [5] was 121% and the Control [40] was 193%.
`Oc1nc(-c2ccco2)nc2ncccc12` gave a Control [39] of 212%, a Control [5] of 167% and a Control [40] of 36%.

From ChEMBL document CHEMBL1122172, “Syntheses and diuretic activity of 1,2-dihydro-2-(3-pyridyl)-3H-pyrido[2,3-d]pyrimidin-4-one and related compounds” (1982)
